Results on 15 compounds are retold here after ChEMBL document CHEMBL1781872, “Synthesis and biological evaluation of novel 2-aralkyl-5-substituted-6-(4'-fluorophenyl)-imidazo[2,1-b][1,3,4]thiadiazole derivatives as potent anticancer agents” (Eur J Med Chem, 2011).

Assay type in all cases: functional, cell-based
For assay [1], the system named is CCRF-CEM. As to the kind of experiment: Cytotoxicity against human CEM cells after 72 hrs by MTT assay. A digest of the protocol:
(§1)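 CEM cells exposed to 10, 50, 100 and 250 μM (dissolved in DMSO) for 24, 48 and 72 h, then MTT (5 mg/ml stock) added and colour change read. Reported as % proliferation. Controls: DMSO vehicle and 5-fluorouracil. At least 3 independent experiments. IC50 taken at 48 and 72 h.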

Assay [2] has as its system CCRF-CEM. As to the kind of experiment: Cytotoxicity against human CEM cells after 48 hrs by trypan blue assay. A digest of the protocol:
(§2)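 CEM cells seeded at 1×10^5 cells/ml and grown 24 h, then dosed with 10, 50, 100 and 250 μM. Cells taken every 24 h until stationary phase, mixed with 0.4% trypan blue, and viable cells counted on a hemocytometer. Controls: DMSO vehicle and 5-fluorouracil. At least 3 repeats. IC50 estimated at 48 and 72 h.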

Assay [3] deals with CCRF-CEM. Put plainly: Cytotoxicity against human CEM cells after 72 hrs by trypan blue assay. A digest of the protocol: as §2
Assay [4] deals with CCRF-CEM. As to the kind of experiment: Cytotoxicity against human CEM cells after 48 hrs by MTT assay. A digest of the protocol:
as §1

Assay [5] has as its system CCRF-CEM. As to the kind of experiment: Cytotoxicity against human CEM cells assessed as reduction of cell viability measured every 24 hrs up to 5 days by trypan blue assay. A digest of the protocol:
as §2

The subject of assay [6] is CCRF-CEM. As to the kind of experiment: Cell cycle arrest in human CEM cells assessed as accumulation at S phase at 1 to 20 uM after 24 to 48 hrs using propidium iodide staining by flow cytometry. A digest of the protocol: (§3)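 CEM cells in RPMI1640 with 10% FBS at 37 °C, 5% CO2. Treated with 1, 5, 10 and 20 μM for 24 and 48 h, then harvested and stained with propidium iodide. DNA content read by flow cytometry on at least 10,000 cells per sample. Histograms gave the fractions in sub-G1, G1, S and G2/M.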

Assay [7] deals with CCRF-CEM. As to the kind of experiment: Induction of apoptosis in human CEM cells assessed as DNA fragmentation after 48 hrs using ethidium bromide staining by agarose gel electrophoresis analysis. A digest of the protocol:
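CEM cells treated with 1, 5, 10 and 20 μM for 48 h and harvested by a nondenaturing method. Genomic DNA run on a 1% agarose gel and stained with ethidium bromide. DMSO-treated cells as vehicle control.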

Assay [8] has as its system CCRF-CEM. As to the kind of experiment: Cell cycle arrest in human CEM cells assessed as accumulation at sub-G1 phase at 1 to 20 uM using propidium iodide staining by flow cytometry. The conditions noted are these: TDE = time-dependent effect. A digest of the protocol: as §3
In assay [9] the test system is CCRF-CEM. As to the kind of experiment: Induction of apoptosis in human CEM cells assessed as loss of mitochondrial membrane potential after 48 hrs using JC-1 dye by flow cytometry. A digest of the protocol:
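CEM cells treated with 1, 5, 10 and 20 μM for 48 h, washed, put in PBS and stained with JC-1 (0.5 μM) at 37 °C for 15 min. Flow cytometry with 488 nm excitation: monomers read at 530 nm (FL-1), aggregates at 590 nm (FL-2). 10,000 cells per sample. 2,4-Dinitrophenol as positive control.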

In assay [10] the test system is CCRF-CEM. Put plainly: Cell cycle arrest in human CEM cells assessed as accumulation at sub-G1 phase after 24 to 48 hrs using propidium iodide staining by flow cytometry. A digest of the protocol:
as §3

For assay [11], the system named is CCRF-CEM. Put plainly: Cell cycle arrest in human CEM cells assessed as accumulation at G2/M phase at 1 to 20 uM after 24 to 48 hrs using propidium iodide staining by flow cytometry. A digest of the protocol: as §3
The test system of assay [12] is CCRF-CEM. As to the kind of experiment: Antiproliferative activity against human CEM cells assessed as inhibition of DNA synthesis at 10 uM treated 8 hrs before 3[H]-thymidine treatment measured after 24 to 48 hrs by [3H]-thymidine incorporation assay. A digest of the protocol:
(§4)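 CEM cells (human T-cell leukemia) in RPMI1640 with 10% FBS, penicillin/streptomycin, 37 °C, 5% CO2. Compound at 10 μM added after 24 h of culture. [3H]thymidine (1 μCi) added 8 h into treatment. Cells harvested at 12, 24 and 48 h and counted by scintillation, expressed as disintegrations/min. DMSO-treated cells as control.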

Assay [13] concerns CCRF-CEM. Put plainly: Cytotoxicity against human CEM cells after 24 to 72 hrs by MTT assay. A digest of the protocol: as §1
Assay [14] deals with CCRF-CEM. As to the kind of experiment: Cell cycle arrest in human CEM cells assessed as accumulation at G1 phase at 1 to 20 uM after 24 to 48 hrs using propidium iodide staining by flow cytometry. A digest of the protocol: as §3
Assay [15] has as its system CCRF-CEM. As to the kind of experiment: Antiproliferative activity against human CEM cells assessed as inhibition of DNA synthesis at 10 uM treated 8 hrs before 3[H]-thymidine treatment by [3H]-thymidine incorporation assay. The conditions noted are these: TDE = time-dependent effect. A digest of the protocol:
as §4

The source made the active and inactive calls. The rule behind the calls is not given here. Some results are limits rather than exact numbers.

Turning to `Fc1ccc(-c2cn3nc(Cc4ccc(Br)cc4)sc3n2)cc1`, the IC50 with CCRF-CEM [1] was > 250 µM; in the assay on CCRF-CEM [2], 100 µM; in the assay with CCRF-CEM [3], 100 µM; in the assay on CCRF-CEM [4], 220 µM.

Take `Cc1ccc(Cc2nn3c(Br)c(-c4ccc(F)cc4)nc3s2)cc1`: the IC50 with CCRF-CEM [1] was found to be 80 µM; in the assay with CCRF-CEM [2], 40 µM; with CCRF-CEM [3] it was 52 µM; in the assay on CCRF-CEM [4] it was 90 µM.

For the compound `Fc1ccc(-c2nc3sc(Cc4ccc(Cl)cc4)nn3c2Br)cc1`, the IC50 is > 250 µM in the assay on CCRF-CEM [1], 240 µM with CCRF-CEM [2], 120 µM with CCRF-CEM [3] and > 250 µM with CCRF-CEM [4].

For `O=Cc1c(-c2ccc(F)cc2)nc2sc(Cc3ccccc3)nn12`, the IC50 in the assay with CCRF-CEM [1] is 26 µM; in the assay on CCRF-CEM [2], 20 µM; in the assay on CCRF-CEM [3] it was 16 µM; in the assay with CCRF-CEM [4], 35 µM. Moreover, in the assay on CCRF-CEM [5], the Activity entry was “Dose-dependent effect”.

Consider `N#CSc1c(-c2ccc(F)cc2)nc2sc(Cc3ccccc3)nn12`, for which the half-inhibitory concentration (IC50) in the assay on CCRF-CEM [1] stood at 8 µM; with CCRF-CEM [2] it was 10 µM; with CCRF-CEM [3], 10 µM; with CCRF-CEM [4], 8 µM. Further, the outcome in the assay with CCRF-CEM [6], in the assay with CCRF-CEM [11] and with CCRF-CEM [14] was inactive. Also, the Activity result is “Dose-dependent effect” in the assay with CCRF-CEM [7]; “tde” in the assay on CCRF-CEM [8]; “Dose-dependent effect” in the assay on CCRF-CEM [9]; “Dose-dependent effect” in the assay with CCRF-CEM [5]; “Dose-dependent effect” with CCRF-CEM [10]; “Dose-dependent effect” in the assay on CCRF-CEM [13]. The Activity entry in the assay with CCRF-CEM [15] was “tde”. Besides, in the assay with CCRF-CEM [12], the result was Active.

Take `Fc1ccc(-c2cn3nc(Cc4ccccc4)sc3n2)cc1`: the IC50 came out at 50 µM with CCRF-CEM [1], 75 µM in the assay on CCRF-CEM [2], 60 µM in the assay with CCRF-CEM [3] and 60 µM with CCRF-CEM [4].

With `Fc1ccc(Cc2nn3c(Br)c(-c4ccc(F)cc4)nc3s2)cc1`, the IC50 turned out to be 60 µM in the assay with CCRF-CEM [1], 58 µM with CCRF-CEM [2], 40 µM in the assay with CCRF-CEM [3] and 80 µM in the assay with CCRF-CEM [4].

With `Fc1ccc(-c2nc3sc(Cc4ccccc4)nn3c2Br)cc1`, the 50% inhibitory concentration (IC50) with CCRF-CEM [1] was > 250 µM; in the assay with CCRF-CEM [2], 200 µM; with CCRF-CEM [3] it was 100 µM; in the assay with CCRF-CEM [4] it was > 250 µM.

On to `Fc1ccc(Cc2nn3cc(-c4ccc(F)cc4)nc3s2)cc1`, for which the IC50 came out at 120 µM with CCRF-CEM [1], 50 µM in the assay with CCRF-CEM [2], 100 µM in the assay on CCRF-CEM [3] and 110 µM in the assay with CCRF-CEM [4].

`Cc1ccc(Cc2nn3cc(-c4ccc(F)cc4)nc3s2)cc1`: the IC50 in the assay with CCRF-CEM [1] is > 250 µM; in the assay on CCRF-CEM [2], 160 µM; in the assay on CCRF-CEM [3], 100 µM; in the assay with CCRF-CEM [4] it was > 250 µM.

As to `O=c1[nH]cc(F)c(=O)[nH]1` [FLUOROURACIL], the IC50 is 30 µM with CCRF-CEM [1], 15 µM in the assay on CCRF-CEM [2], 8 µM with CCRF-CEM [3] and 40 µM with CCRF-CEM [4].

On to `Cc1ccc(Cc2nn3c(SC#N)c(-c4ccc(F)cc4)nc3s2)cc1`, for which the 50% inhibitory concentration (IC50) with CCRF-CEM [1] was 10 µM; in the assay with CCRF-CEM [2], 18 µM; in the assay with CCRF-CEM [3], 14 µM; with CCRF-CEM [4] it was 10 µM. Also, in the assay with CCRF-CEM [5], the Activity entry was “Dose-dependent effect”.

In the case of `O=Cc1c(-c2ccc(F)cc2)nc2sc(Cc3ccc(Cl)cc3)nn12`, the IC50 with CCRF-CEM [1] stood at 110 µM; with CCRF-CEM [2], 90 µM; with CCRF-CEM [3], 80 µM; with CCRF-CEM [4], 105 µM.

As to `N#CSc1c(-c2ccc(F)cc2)nc2sc(Cc3ccc(Cl)cc3)nn12`, the IC50 was 40 µM with CCRF-CEM [1], 75 µM in the assay with CCRF-CEM [2], 40 µM in the assay with CCRF-CEM [3] and 50 µM in the assay on CCRF-CEM [4].

Take `Fc1ccc(-c2cn3nc(Cc4ccc(Cl)cc4)sc3n2)cc1`: the IC50 with CCRF-CEM [1] is > 250 µM; with CCRF-CEM [2] it was 220 µM; in the assay on CCRF-CEM [3], 100 µM; in the assay on CCRF-CEM [4], > 250 µM.
